Source: PubChem
Sampled rows, rich in hits. Any-hit rate of the full collection: about 1.7%.
CSC inhib: blocks cancer stem cells. cancer stem cell-like cells viability, luminescence. inhibition, % at 7.5 µM. 1.1% of 300,000 active. AID 2717; in the data active means inhibition above about 75%; tested in HMLE shEcad cells
PfHsp90 set2: growth inhibition of yeast expressing Plasmodium Hsp90; S. cerevisiae expressing PfHsp90, BacTiter-Glo ATP, 48 h; yeast lacking PDR1 and PDR3 efflux regulators; inhibition, % at 9.4 µM; 0.32% of 310,000 active;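 active means every replicate shows inhibition above about 80%, whatever the replicate mean, limit read from the data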
FN deposition inh: fibronectin deposition inhibition; 0.086% of 350,000 active; inhibition, % at 12.6 µM; AH1F fibroblasts, Alexa488-fibronectin deposition fluorescence, overnight;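 active means mean inhibition across replicates of 30% or more, regardless of how many single replicates reach that level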
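Test system: AH1F fibroblast monolayer depositing Alexa488-labelled fibronectin into matrix. Input: 10000 cells per well. Technique: fluorescence, ex 485 nm, em 525 nm. Buffer or medium: DMEM plus 2% serum, read in PBS. Timing: 1 h cell adhesion before compound, then overnight fibronectin incubation. Compound: single dose, pinned. Read-out basis: inhibition from reduced deposited-fibronectin fluorescence.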
PglD inh: inhibitors of Campylobacter jejuni PglD acetyltransferase. purified PglD enzyme, DTNB colorimetric CoA detection. inhibition, % at 12.5 µM. 0.098% of 360,000 active. AID 602405; in the data active means inhibition above about 16%, passing the limit was not always enough
SKKanGAS inh: SKKanGAS growth inhibition; S. pyogenes SKKanGAS, kanamycin growth, BacTiter-Glo, 6 h; inhibition, % at 7.5 µM; 1.3% of 300,000 active; AID 1662;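 active means mean replicate score, as percent of positive control median, at least 50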;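 further: strain carries kanamycin resistance gene driven by streptokinase promoter and grows in 40 µg/ml kanamycin; loss of luminescence reflects streptokinase promoter inhibition or plain growth inhibition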
Rtt109 Vps75: blocks Candida albicans Rtt109/Vps75 acetyltransferase activity. Q5AAJ8. purified Rtt109/Vps75, ThioGlo CoA-SH fluorescence, 4 h. inhibition, % at 34.9 µM. 0.16% of 330,000 active;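 active means inhibition of at least 50% in every replicate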
Target sequence (Q5AAJ8 whole entry, looked up): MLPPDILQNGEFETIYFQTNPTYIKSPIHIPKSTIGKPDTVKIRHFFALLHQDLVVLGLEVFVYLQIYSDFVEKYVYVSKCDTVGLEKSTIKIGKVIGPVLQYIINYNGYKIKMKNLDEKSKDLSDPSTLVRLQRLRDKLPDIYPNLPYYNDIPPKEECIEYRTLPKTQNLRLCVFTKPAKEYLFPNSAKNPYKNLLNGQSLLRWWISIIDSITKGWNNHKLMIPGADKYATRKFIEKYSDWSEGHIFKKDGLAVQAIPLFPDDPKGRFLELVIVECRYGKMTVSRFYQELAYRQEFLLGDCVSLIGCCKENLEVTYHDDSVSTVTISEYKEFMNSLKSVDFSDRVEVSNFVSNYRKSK
A number is an active result; - = inactive; ? = inconclusive; . = no result shown.

SMILES | CSC inhib | PfHsp90 set2 | FN deposition inh | PglD inh | SKKanGAS inh | Rtt109 Vps75
COc1ccc2[nH]c(C(=O)N/N=C/c3ccc(O)cc3O)cc2c1 | 100.2 | - | . | - | - | -
C[C@@H]1CN([C@H](C)CO)C(=O)c2cc(NC(=O)c3ccccc3)ccc2O[C@@H](C)CCCCO[C@H]1CN(C)C(=O)NC1CCCCC1 | . | . | - | - | . | .
O=c1c2cc(N3CCOCC3)ccc2[nH]c(=S)n1CCc1ccccc1 | - | - | . | . | 84 | -
O=C(N[C@H]1CC[C@H](CCNC(=O)c2cnccn2)O[C@@H]1CO)c1ccc2c(c1)OCO2 | . | . | - | - | . | .
C[C@H]1CN([C@@H](C)CO)C(=O)c2cc(NC(=O)CCN3CCOCC3)ccc2O[C@H]1CN(C)S(=O)(=O)c1ccc(F)cc1 | . | . | . | - | . | .
C/C(=N\NC(=O)c1c[nH]c2ccccc12)c1ccccn1 | - | - | - | . | - | -
Cc1noc(C)c1S(=O)(=O)Nc1cccc2c1O[C@@H](CN(C)CC1CC1)[C@@H](C)CN([C@@H](C)CO)C2=O | . | . | . | - | . | .
CN1C(=O)c2cc(NC(=O)Nc3ccccc3Cl)ccc2OC[C@H]2O[C@@H](CC(=O)O)CC[C@@H]21 | . | . | - | - | . | .
CCCOc1c(Cl)cc(C(=O)Nc2ccc3c(c2)OCO3)cc1OCC | 79 | - | . | - | - | -
CCC1CCCCN1C(=S)NC(=O)c1cccc([N+](=O)[O-])c1 (stereo not drawn) | - | - | - | - | 53 | -
CCCCCCCOc1ccc(OC(=O)c2cccnc2)cc1 | 96 | - | . | - | - | -
N#Cc1c(-c2c(Cl)cccc2Cl)noc1/C=C/Nc1ccc(C(=O)O)cc1 | - | - | - | . | 58.8 | .
C[C@@H]1CN([C@@H](C)CO)C(=O)Cc2cc(NC(=O)c3ccncc3)ccc2O[C@@H]1CN(C)C(=O)NC1CCCCC1 | . | . | - | - | . | .
CCCc1cc(-c2nc(N)ncc2-c2ccc3c(c2)OCCCO3)c(O)cc1OC | 173.1 | - | . | - | - | -
COc1ccc(O)c(/C=N/NC(=S)Nc2cccc(S(=O)(=O)N(C)C)c2)c1 | 96.9 | - | - | - | - | -
CC(C)(C)c1ccc(Oc2cccc(C3CC(=O)C(C4NCCc5ccccc54)C(=O)C3n3cncn3)c2)cc1 (stereo not drawn) | - | - | . | - | 96.4 | -
CCN1CCN(Cc2ccc(NC(=O)c3ccc(C)c(NC(=O)c4c[nH]c5cc(C(F)(F)F)ccc5c4=O)c3)cc2C(F)(F)F)CC1 | 105.2 | - | - | - | 92.2 | -
COc1cccc(CNCC(O)(c2ccc(Cl)cc2)c2ccc(Cl)cc2)c1 | - | - | - | - | 84 | -
Cc1[nH]n(-c2ccccc2)c(=O)c1N=Nc1ccc2c(c1)OCCO2 | - | - | - | . | - | -
O=c1c2c([nH]c3ccc(Br)cc13)CCCC2 | - | - | . | - | - | -
C[C@H]1CC=CC[C@H](c2ccc(F)cc2)NC(=O)[C@H](C)N(C)C(=O)c2ccccc2O1 (mixture of isomers) | . | . | - | . | . | .
Cc1cccc(/C=C(\c2nc3ccccc3[nH]2)S(=O)(=O)c2ccccc2)c1 | . | - | - | . | - | -
COC(=O)[C@H]1[C@H](CO)[C@H]2Cn3c(ccc(-c4ccccc4OC)c3=O)[C@H]2N1CC1CCCC1 | . | . | - | - | . | .
CCOC(=O)C(C)N1C(=O)S/C(=C/c2ccc3c(c2)n(C)c(=O)n3C)C1=O (stereo not drawn) | - | - | - | - | - | 54
CCC(=O)Nc1ccc2c(c1)C(=O)N(C)C[C@H](OC)[C@H](C)CN(C(=O)C1CC1)[C@H](C)CO2 | . | . | - | - | . | .
SMILES | CSC inhib | PfHsp90 set2 | FN deposition inh | PglD inh | SKKanGAS inh | Rtt109 Vps75
O=C(NNc1ccc(Cl)cc1)c1sccc1Cl | 94 | - | - | . | - | -
C[C@@H]1CN([C@@H](C)CO)S(=O)(=O)c2ccc(C3=CCCC3)cc2O[C@@H]1CN(C)C(=O)CN(C)C | . | . | . | - | . | .
Cc1nn(-c2ccccc2)c2nc(N)c(C#N)c(-c3ccc(C(C)(C)C)cc3)c12 | 93.6 | - | - | . | - | -
CCOc1ccc(C(=O)CCC(=O)N2CCN(c3ccc(O)cc3)CC2)cc1 | 81 | - | - | - | . | -
Cc1cc(N2C(=O)C(O)=C(C(=O)c3cc4ccccc4o3)C2c2cccc(Cl)c2)no1 (stereo not drawn) | - | - | - | - | 83 | -
CC1=NOC(=O)/C1=C\c1ccc(-c2cc(Cl)ccc2Cl)o1 | 87 | - | . | - | - | -
O=C(CN(c1ccc(Cl)cc1)S(=O)(=O)c1ccc(Cl)c([N+](=O)[O-])c1)NCCc1ccc(F)cc1 | 82 | - | - | - | - | -
C[C@@H](NC(=O)C[C@H]1C[C@@H]2c3cc(NC(=O)C4CCOCC4)ccc3O[C@@H]2[C@@H](CO)O1)c1ccccc1 | . | . | . | - | . | .
C/C(=N\NC(=O)c1nc2ccccn2c1C)c1cc2ccccc2o1 | . | - | - | . | - | -
CCOC(=O)/C(=C\c1ccc(OC(F)F)cc1)C1=Nn2c(nnc2-c2ccc(Cl)cc2)SC1 | 100 | - | . | . | - | -
CCC(C)n1c(-c2cccs2)nc2nc3ccccc3nc21 (stereo not drawn) | 64 | - | . | - | - | -
CCn1c2ccccc2c2cc(NC(=O)c3cc(OC)cc(OC)c3)ccc21 | 84 | - | - | . | - | -
Cc1ccc(Oc2cc(C)nc(-c3ccccc3O)n2)cc1 | . | - | . | - | - | -
CCN(CC)S(=O)(=O)c1cc(OC)ccc1N=Nc1ccc(O)c2ncccc12 | 94 | ? | - | - | 68 | -
COC(=O)c1ccc(NC(=O)c2cn(-c3ccccc3)nc2-c2ccncc2)cc1 | - | 89.2 | . | - | - | -
COc1cc(/C=N/NC(=O)c2nnn(-c3nonc3N)c2C(C)C)ccc1OCc1ccc(F)cc1 | - | - | - | - | 58.0 | -
CCCCC(=O)Nc1nc(C)c(-c2csc(Nc3cc(Cl)ccc3OC)n2)s1 | - | - | - | - | - | -
Cc1ccc(CS(=O)(=O)c2ncc(Cl)c(C(=O)Nc3ccc(OC(F)F)cc3)n2)cc1 | 105 | - | - | - | 54 | -
COc1ccc2c3c(n(C)c2c1)[C@@H](CO)N(Cc1nccs1)CC31CCN(CC2CCCC2)CC1 | . | . | - | . | . | .
CCOC(=O)Nc1sc2nc(C)cc(C)c2c1-n1cccc1 | - | . | . | - | - | -
COc1ccc(C(=O)/C=C2/C(=O)Nc3ccccc32)cc1 | ? | - | - | - | - | -
COc1cccc(NCc2cc(=O)oc3cc(-c4ccccc4)c(O)cc23)c1 | - | - | . | . | 110 | -
NC(=Nc1nc(-c2ccccn2)cc2ccccc12)c1ccccn1 | . | 142 | - | . | . | -
O/N=C/c1cc(Cl)ccc1OCc1cccc2ccccc12 | - | . | . | . | 80 | .
COc1ccc2nc(N)sc2c1 | . | . | - | - | - | -
O=c1c2ccccc2nc(N/N=C/c2c(O)ccc3ccccc23)n1O | 112 | - | . | - | - | -
C[C@@H]1CN([C@@H](C)CO)C(=O)c2cc(-c3ccc(F)cc3)cnc2O[C@@H]1CN(C)C(=O)NC1CCCC1 | . | . | - | - | . | .
C[C@@H]1CN([C@@H](C)CO)C(=O)c2cccc(NC(=O)Nc3ccc(C(F)(F)F)cc3)c2O[C@H]1CN(C)C(=O)Nc1cccc2ccccc12 | . | . | - | - | . | .
COC(=O)/C=C1\S/C(=N/NC(=O)c2ccccc2)NC1=O | - | - | - | - | - | -
